ChEMBL document CHEMBL3351348, “Synthesis and biological evaluation of new simple indolic non peptidic HIV Protease inhibitors: the effect of different substitution patterns” (Bioorg Med Chem, 2014)

Test: Inhibition of HIV Protease using Abz-Thr-Ile-Nle-Phe(NO2)-Gln-Arg as fluorogenic substrate by fluorimetry; call rule not given here
Design: species or system Human immunodeficiency virus
How it was run: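 Commercial HIV-PR at 10 nm final, in pH 5.5 MES buffer (100 mM MES/NaOH, 400 mM NaCl, 1 mM EDTA, 1 mM DTT), 25 °C thermostated cuvette. Substrate at 30 μM final. Excitation 325 nm, emission 420 nm. Enzyme added after 1.5 min and inhibitor (DMSO stock) after a further 1 min, then read 10 min. IC50 from initial rates over several inhibitor concentrations, at least three independent experiments.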

COc1ccc(S(=O)(=O)N(CC(C)C)C[C@@H](O)COc2ccc3[nH]ccc3c2)cc1OC
IC50 (read-out: IC50): 1 µM

COc1ccc(S(=O)(=O)N(CC(C)C)C[C@@H](O)COc2ccc3cc[nH]c3c2)cc1OC
IC50 (read-out: IC50): 346 µM

CC(C)(C)NC(=O)[C@@H]1C[C@@H]2CCCC[C@@H]2CN1C[C@@H](O)COc1cccc2[nH]ccc12
IC50 (read-out: IC50): 24 µM

CC(C)(C)NC(=O)[C@@H]1C[C@@H]2CCCC[C@@H]2CN1C[C@@H](O)COc1ccc2[nH]ccc2c1
IC50 (read-out: IC50): 14 µM

CC(C)(C)NC(=O)[C@@H]1C[C@@H]2CCCC[C@@H]2CN1C[C@@H](O)COc1ccc2cc[nH]c2c1
IC50 (read-out: IC50): 138 µM

CC(C)CN(C[C@@H](O)COc1cccc2[nH]ccc12)S(=O)(=O)c1ccc([N+](=O)[O-])cc1
IC50 (read-out: IC50): 346 µM

CC(C)CN(C[C@@H](O)COc1ccc2[nH]ccc2c1)S(=O)(=O)c1ccc([N+](=O)[O-])cc1
IC50 (read-out: IC50): 10 µM

CC(C)CN(C[C@@H](O)COc1ccc2[nH]ccc2c1)S(=O)(=O)c1ccc(N)cc1
IC50 (read-out: IC50): 12 µM

CC(C)CN(C[C@@H](O)COc1ccc2cc[nH]c2c1)S(=O)(=O)c1ccc([N+](=O)[O-])cc1
IC50 (read-out: IC50): 46 µM

COc1ccc(S(=O)(=O)N(CC(C)C)C[C@@H](O)COc2cccc3[nH]ccc23)cc1OC
IC50 (read-out: IC50): 336 µM

CC(C)CN(C[C@@H](O)CNc1cccc2[nH]ccc12)S(=O)(=O)c1ccc([N+](=O)[O-])cc1
IC50 (read-out: IC50): 2630 µM

CC(C)CN(C[C@@H](O)CNc1ccc2[nH]ccc2c1)S(=O)(=O)c1ccc([N+](=O)[O-])cc1
IC50: Not Active

COc1ccc(S(=O)(=O)N(CC(C)C)C[C@@H](O)CNc2cccc3[nH]ccc23)cc1OC
IC50 (read-out: IC50): 336 µM

COc1ccc(S(=O)(=O)N(CC(C)C)C[C@@H](O)CNc2ccc3[nH]ccc3c2)cc1OC
IC50 (read-out: IC50): 4400 µM

CC(C)(C)NC(=O)[C@@H]1C[C@@H]2CCCC[C@@H]2CN1C[C@@H](O)COC(=O)Nc1cccc2[nH]ccc12
IC50 (read-out: IC50): 50 µM

CC(C)(C)NC(=O)[C@@H]1C[C@@H]2CCCC[C@@H]2CN1C[C@@H](O)COC(=O)Nc1ccc2[nH]ccc2c1
IC50 (read-out: IC50): 606 µM

CC(C)CN(C[C@@H](O)COC(=O)Nc1cccc2[nH]ccc12)S(=O)(=O)c1ccc([N+](=O)[O-])cc1
IC50 (read-out: IC50): 72 µM

CC(C)CN(C[C@@H](O)COC(=O)Nc1ccc2[nH]ccc2c1)S(=O)(=O)c1ccc([N+](=O)[O-])cc1
IC50 (read-out: IC50): 2 µM

COc1ccc(S(=O)(=O)N(CC(C)C)C[C@@H](O)COC(=O)Nc2cccc3[nH]ccc23)cc1OC
IC50 (read-out: IC50): 615 µM

COc1ccc(S(=O)(=O)N(CC(C)C)C[C@@H](O)COC(=O)Nc2ccc3[nH]ccc3c2)cc1OC
IC50 (read-out: IC50): 1400 µM

COc1ccc(S(=O)(=O)N(CC(C)C)C[C@@H](O)COC(=O)Nc2ccc3[nH]ccc3c2)cc1
IC50 (read-out: IC50): 8 µM

CC(C)(C)NC(=O)[C@@H]1C[C@@H]2CCCC[C@@H]2CN1C[C@@H](O)CNc1cccc2[nH]ccc12
IC50 (read-out: IC50): 157 µM

CC(C)(C)NC(=O)[C@@H]1C[C@@H]2CCCC[C@@H]2CN1C[C@@H](O)CNc1ccc2[nH]ccc2c1
IC50 (read-out: IC50): 176 µM
